# From ChEMBL document CHEMBL4732105, “First orally bioavailable prodrug of proteolysis targeting chimera (PROTAC) degrades cyclin-dependent kinases 2/4/6 in vivo” (Eur J Med Chem, 2021)
# Active and inactive are the calls of the source. No cut-off for these calls is given here.
# Legend:
# B16-F10 [1] = test: Cytotoxicity against mouse B16F10 cells assessed as reduction in cell viability after 72 hrs by MTT assay; format: functional, cell-based; conditions: B16-F10, 72 h
# How it was run: (§1)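 Cells exposed to compound for 72 h and viability read by MTT; IC50 from three independent experiments.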
# A-375 = test: Cytotoxicity against human A375 cells assessed as reduction in cell viability after 72 hrs by MTT assay; format: functional, cell-based; conditions: A-375, 72 h; how it was run: as §1
# [2] = Cmax in Sprague-Dawley rat at 200 mg/kg, po; format: ADME, organism-based; set-up: route oral, dose 200 mg/kg; conditions: in vivo
# How it was run: (§2)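 Single oral dose of 200 mg/Kg to SD rats (n = 3). Prodrug and released active degrader quantified in plasma over 0–12 h; Cmax, Tmax and AUC0-12 derived by non-compartmental model.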
# [3] = Cmax in Sprague-Dawley rat at 10 mg/kg, iv; format: ADME, organism-based; set-up: route intravenous, dose 10 mg/kg; conditions: in vivo
# [4] = Tmax in Sprague-Dawley rat at 200 mg/kg, po; format: ADME, organism-based; conditions: in vivo
# How it was run: (§3)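 SD rats, n = 3, single dose of prodrug: IV by tail vein at 10 mg/Kg, or PO at 200 mg/Kg. Plasma levels of prodrug and released active degrader followed over 0–12 h. Parameters derived by a non-compartmental model.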
# [5] = AUC (0 to 12 hrs) in Sprague-Dawley rat at 200 mg/kg, po; format: ADME, organism-based; set-up: time < 12 hr, route oral, dose 200 mg/kg; conditions: in vivo; how it was run: as §2
# [6] = AUC (0 to 12 hrs) in Sprague-Dawley rat at 10 mg/kg, iv; format: ADME, organism-based; set-up: time < 12 hr, route intravenous, dose 10 mg/kg; conditions: in vivo
# [7] = Oral bioavailability in Sprague-Dawley rat at 200 mg/kg; format: ADME, organism-based; conditions: in vivo; how it was run: as §3
# B16-F10 [8] = test: Antitumor activity against mouse B16F10 cells xenografted in C57BL/6J mouse assessed as supression in tumor size at 200 mg/kg, po measured after 15 days; format: functional, organism-based; conditions: time 15.0 day
# How it was run: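 C57BL/6J mice given B16F10 cells […], then dosed orally versus vehicle. Tumor volume and body weight monitored; tumors weighed on day 15 (n = 6). Tumor tissue (n = 5) immunostained for CDK2/4/6.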
# [9] = Toxicity in mouse C57BL/6J mouse xenografted with B16F10 cells assessed as effect on body weight at 200 mg/kg, po measured after 15 days; format: organism-based; conditions: in vivo, 360 h, time 15 day
# How it was run: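 C57BL/6J mice injected […] with B16F10 cells and given compound orally. Tumor volume and body weight monitored, and tumors weighed on day 15. Mean ± SD, n = 6.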
# CDK6/cyclin D3 = CDK6/cyclin D3 (Homo sapiens, UniProt Q00534); test: Inhibition of CDK6/Cyclin D (unknown origin); format: protein-complex assay
# [10] = molecular target: Cyclin-dependent kinase 4/cyclin D1 (Homo sapiens, UniProt P11802); test: Inhibition of CDK4/cyclin D1 (unknown origin); format: protein-complex assay
# [11] = molecular target: Cyclin-dependent kinase 2/cyclin E1 (Homo sapiens, UniProt P24941); test: Inhibition of CDK2/Cyclin E (unknown origin); format: protein-complex assay
# Cyclin-dependent kinase 4/cyclin D1, sequence (P11802 whole entry): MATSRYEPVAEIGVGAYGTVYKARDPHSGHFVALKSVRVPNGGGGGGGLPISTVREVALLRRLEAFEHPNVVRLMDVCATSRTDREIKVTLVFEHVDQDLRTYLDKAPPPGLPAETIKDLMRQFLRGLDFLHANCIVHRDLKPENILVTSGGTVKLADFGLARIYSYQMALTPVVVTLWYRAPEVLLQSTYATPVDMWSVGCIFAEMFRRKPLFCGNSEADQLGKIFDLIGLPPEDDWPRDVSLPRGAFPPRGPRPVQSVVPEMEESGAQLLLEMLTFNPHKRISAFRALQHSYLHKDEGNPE
# Cyclin-dependent kinase 4/cyclin D1, sequence (P24385 whole entry, further chain): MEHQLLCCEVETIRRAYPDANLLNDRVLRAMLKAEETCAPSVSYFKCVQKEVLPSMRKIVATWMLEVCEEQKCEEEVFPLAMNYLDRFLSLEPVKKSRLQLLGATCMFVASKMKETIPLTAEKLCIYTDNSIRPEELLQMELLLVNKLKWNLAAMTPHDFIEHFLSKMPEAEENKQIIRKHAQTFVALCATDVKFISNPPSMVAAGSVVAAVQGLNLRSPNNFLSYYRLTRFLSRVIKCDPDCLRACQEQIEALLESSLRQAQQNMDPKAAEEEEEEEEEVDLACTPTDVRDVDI
# CDK6/cyclin D3, sequence (P30281 whole entry): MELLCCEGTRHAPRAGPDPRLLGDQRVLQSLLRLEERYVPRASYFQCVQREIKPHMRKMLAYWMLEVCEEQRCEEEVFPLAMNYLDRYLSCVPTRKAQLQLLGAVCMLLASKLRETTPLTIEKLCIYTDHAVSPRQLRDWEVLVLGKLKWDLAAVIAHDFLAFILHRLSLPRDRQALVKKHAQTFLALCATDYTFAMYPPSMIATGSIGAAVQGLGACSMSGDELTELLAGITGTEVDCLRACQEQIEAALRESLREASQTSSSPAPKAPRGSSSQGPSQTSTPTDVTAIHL
# CDK6/cyclin D3, sequence (Q00534 whole entry): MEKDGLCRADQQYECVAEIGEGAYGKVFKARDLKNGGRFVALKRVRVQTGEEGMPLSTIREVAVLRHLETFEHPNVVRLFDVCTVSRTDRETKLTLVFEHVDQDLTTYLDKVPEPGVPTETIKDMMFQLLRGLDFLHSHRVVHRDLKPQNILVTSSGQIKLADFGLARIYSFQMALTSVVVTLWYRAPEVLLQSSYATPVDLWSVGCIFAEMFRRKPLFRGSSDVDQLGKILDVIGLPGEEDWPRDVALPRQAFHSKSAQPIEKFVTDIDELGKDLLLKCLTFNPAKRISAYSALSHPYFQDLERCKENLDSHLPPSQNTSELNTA
smiles,measurement,setting,value
CN(C)C(=O)c1cc2cnc(Nc3ccc(N4CCNCC4)cn3)nc2n1C1CCCC1 [RIBOCICLIB],IC50,B16-F10 [1],> 10000 nM
same,IC50,A-375,> 10000 nM
Nc1cccc2c1C(=O)N(C1CCC(=O)NC1=O)C2=O (stereo not given) [POMALIDOMIDE],IC50,B16-F10 [1],> 10000 nM
same,IC50,A-375,> 10000 nM
CN(C)C(=O)c1cc2cnc(Nc3ccc(C(=O)NCCCCCCNc4cccc5c4C(=O)N(C4CCC(=O)N(COC(=O)C(C)(C)C)C4=O)C5=O)cc3)nc2n1C1CCCC1 (stereo not given),Cmax,[2],2260 µg/mL
same,Cmax,[3],111 µg/mL
same,Tmax,[4],15 min
same,AUC,[5],2810 µg·h/mL
same,AUC,[6],95.7 µg·h/mL
same,bioavailability,[7],68%
same,Activity,B16-F10 [8],Active
same,Activity,[9],Non-Toxic
COC(=O)c1ccc(Nc2ncc3cc(C(=O)N(C)C)n(C4CCCC4)c3n2)cc1,IC50,CDK6/cyclin D3,101 nM
same,IC50,[10],112 nM
same,IC50,[11],390 nM
